Test results taken from ChEMBL document CHEMBL5335802, “Lead Optimization of the 5-Phenylpyrazolopyrimidinone NPD-2975 toward Compounds with Improved Antitrypanosomal Efficacy” (J Med Chem, 2024).
The source made the active and inactive calls. No cut-off for these calls is given here.

Experiments:
[1] = tested on: Trypanosoma brucei; test: Antitrypanosomal activity against Trypanosoma brucei assessed as inhibition of parasite growth incubated for 72 hrs by resazurin reagent fluorimetric analysis; format: functional, organism-based
[2] = Cytotoxicity against human MRC5 cells incubated for 3 days by resazurin reagent fluorimetric analysis; format: toxicity, cell-based
[3] = Toxicity in mouse infected with Trypanosoma brucei Squib 427 trypomastigotes assessed as animal death at 10 mg/kg,po bid administrated for 5 consecutive days measured after 60 days; format: organism-based; details: in vivo, 1440 h, time 60 day
[4] = Metabolic stability in human liver microsomes assessed as parent compound remaining in phase-II metabolism measured after 1 hr; format: ADME, Microsome; details: read-out: Stability
[5] = Metabolic stability in mouse liver microsomes assessed as parent compound remaining in phase-II metabolism measured after 1 hr; format: ADME, Microsome; details: read-out: Stability
[6] = Metabolic stability in human liver microsomes assessed as drug metabolism in phase-I stage; format: ADME, Microsome
[7] = tested on: Plasmodium falciparum; test: Antiplasmodial activity against Plasmodium falciparum assessed as inhibition of parasite growth incubated for 72 hrs by resazurin reagent fluorimetric analysis; format: functional, organism-based
[8] = Cytotoxicity against mouse Peritoneal macrophage cell incubated for 3 days by resazurin reagent fluorimetric analysis; format: toxicity, cell-based; details: peritoneal macrophages
[9] = tested on: Trypanosoma brucei; test: Antitrypanosomal activity against Trypanosoma brucei Squib 427 trypomastigotes infected in mouse model assessed as reduction in parasite growth in blood at 25 mg/kg,po bid administrated for 5 consecutive days by SL-RNA qPCR assay; format: functional, organism-based
In short: (§1)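 Surviving mice from the acute infection model (PO b.i.d., 5 days, PEG400) tested by SL-RNA qPCR. Peripheral blood erythrocyte-lysed before RNA extraction. Mice sedated with ketamine/xylazine and perfused; fat, brain and spleen pieces held in RNAlater overnight at 4 °C. Activation 10 min 45 °C, 10 min 95 °C; 40 cycles 95/50/60 °C, 15 s each; melting curve. Eef2 qPCR confirmed RNA extraction.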

[10] = tested on: Trypanosoma brucei; test: Antitrypanosomal activity against Trypanosoma brucei Squib 427 trypomastigotes infected in mouse model assessed as reduction in parasite growth in fat at 25 mg/kg,po bid administrated for 5 consecutive days by SL-RNA qPCR assay; format: functional, organism-based; in short: as §1
[11] = tested on: Trypanosoma brucei; test: Antitrypanosomal activity against Trypanosoma brucei Squib 427 trypomastigotes infected in mouse model assessed as reduction in parasitemia at 25 mg/kg,po bid administrated for 5 consecutive days; format: functional, organism-based
In short: (§2)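 Female Swiss mice (15-20 g), three per group, infected IP with 10^4 T. brucei Squib 427 trypomastigotes. Dosing PO b.i.d. for 5 days in PEG400; first dose 30 min before infection. Vehicle and suramin (10 mg/kg IP s.i.d., 5 days) controls. Parasitemia counted microscopically in tail-vein blood drops at several time points up to 63 dpi. Clinical or adverse effects observed.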

[12] = tested on: Trypanosoma brucei; test: Antitrypanosomal activity against Trypanosoma brucei Squib 427 trypomastigotes infected in mouse model assessed as reduction in parasite growth in spleen at 25 mg/kg,po bid administrated for 5 consecutive days by SL-RNA qPCR assay; format: functional, organism-based; in short: as §1
[13] = tested on: Trypanosoma brucei; test: Antitrypanosomal activity against Trypanosoma brucei Squib 427 trypomastigotes infected in mouse model assessed as reduction in parasite growth in fat at 50 mg/kg,po bid administrated for 5 consecutive days by SL-RNA qPCR assay; format: functional, organism-based; in short: as §1
[14] = tested on: Trypanosoma brucei; test: Antitrypanosomal activity against Trypanosoma brucei Squib 427 trypomastigotes infected in mouse model assessed as reduction in parasite growth in blood at 50 mg/kg,po bid administrated for 5 consecutive days by SL-RNA qPCR assay; format: functional, organism-based; in short: as §1
[15] = tested on: Trypanosoma brucei; test: Antitrypanosomal activity against Trypanosoma brucei Squib 427 trypomastigotes infected in mouse model assessed as reduction in parasite growth in spleen at 50 mg/kg,po bid administrated for 5 consecutive days by SL-RNA qPCR assay; format: functional, organism-based; in short: as §1
[16] = Toxicity in mouse infected with Trypanosoma brucei Squib 427 trypomastigotes assessed as animal death at 50 mg/kg,po bid administrated for 5 consecutive days measured after 60 days; format: organism-based; details: in vivo, 1440 h, time 60 day
In short: (§3)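 Female Swiss mice (15-20 g), groups of three, infected IP with 10⁴ T. brucei Squib 427 trypomastigotes. Compound given PO b.i.d. for 5 days in PEG400 (formulated at 12.5 and 6.25 mg/mL, up to 100 μL/25 g body weight). First dose 30 min before infection. PEG400 vehicle control group included. Animals observed for clinical or adverse effects and survival; tail-vein parasitemia checked microscopically until 63 dpi.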

[17] = Toxicity in mouse infected with Trypanosoma brucei Squib 427 trypomastigotes assessed as animal death at 25 mg/kg,po bid administrated for 5 consecutive days; format: organism-based; details: in vivo; in short: as §3
[18] = tested on: Trypanosoma brucei; test: Antitrypanosomal activity against Trypanosoma brucei Squib 427 trypomastigotes infected in mouse model assessed as reduction in parasite growth in brain at 50 mg/kg,po bid administrated for 5 consecutive days by SL-RNA qPCR assay; format: functional, organism-based; in short: as §1
[19] = tested on: Trypanosoma brucei; test: Antitrypanosomal activity against Trypanosoma brucei Squib 427 trypomastigotes infected in mouse model assessed as reduction in parasitemia at 50 mg/kg,po bid administrated for 5 consecutive days by microscopic analysis; format: functional, organism-based; in short: as §2
[20] = tested on: Trypanosoma brucei; test: Antitrypanosomal activity against Trypanosoma brucei Squib 427 trypomastigotes infected in mouse model assessed as reduction in parasite growth in brain at 25 mg/kg,po bid administrated for 5 consecutive days by SL-RNA qPCR assay; format: functional, organism-based; in short: as §1

O=c1[nH]c(-c2ccc(F)cc2)nc2c(-c3ccccc3)n[nH]c12
IC50 ([1]; read-out: pIC50 (converted)): 0.0501 µM
IC50 at 3 days [2]: > 63.1 µM

Cc1n[nH]c2c(=O)[nH]c(-c3ccc(F)cc3)nc12
IC50 at 3 days [2]: > 63.1 µM

CCCn1nc(C(C)C)c2nc(-c3ccc(F)cc3)[nH]c(=O)c21
IC50 at 3 days [2]: > 63.1 µM

COc1ccc(CCn2nc(C(C)C)c3nc(-c4ccc(F)cc4)[nH]c(=O)c32)cc1
IC50 ([1]; read-out: IC50): 3.2 µM
IC50 ([1]; read-out: pIC50 (converted)): 3.16 µM
IC50 at 3 days [2]: > 63.1 µM

CC(C)c1c2nc(-c3ccc(F)cc3)[nH]c(=O)c2nn1C
IC50 at 3 days [2]: > 63.1 µM

CC(C)c1nn(C)c2c(=O)[nH]c(-c3ccc(F)cc3)nc12
IC50 ([1]; read-out: pIC50 (converted)): 0.0794 µM
IC50 at 3 days [2]: > 63.1 µM

Cc1ccc(C(=O)Nc2ccc(S(=O)(=O)O)c3cc(S(=O)(=O)O)cc(S(=O)(=O)O)c23)cc1NC(=O)c1cccc(NC(=O)Nc2cccc(C(=O)Nc3cc(C(=O)Nc4ccc(S(=O)(=O)O)c5cc(S(=O)(=O)O)cc(S(=O)(=O)O)c45)ccc3C)c2)c1 [SURAMIN]
Activity [3]: Non-Toxic

CC(C)c1n[nH]c2c(=O)[nH]c(-c3ccc(F)cc3)nc12
remaining at 1 h [4]: 69%
remaining at 1 h [5]: 69%
Stability [6]: Stable

CC(C)c1n[nH]c2c(=O)[nH]c(Cc3ccccc3)nc12
IC50 [7]: 1.26 µM

CC(C)c1nn(CCC(N)=O)c2c(=O)[nH]c(-c3ccc(F)cc3)nc12
IC50 at 3 days [2]: > 63.1 µM

CCn1nc(C(C)C)c2nc(-c3ccc(F)cc3)[nH]c(=O)c21
IC50 at 3 days [2]: > 63.1 µM

CCc1n[nH]c2c(=O)[nH]c(-c3ccc(F)cc3)nc12
IC50 at 3 days [2]: > 63.1 µM

O=c1[nH]c(-c2ccc(F)cc2)nc2c(C3CCCCC3)n[nH]c12
IC50 ([1]; read-out: pIC50 (converted)): 0.0398 µM
IC50 at 3 days [2]: > 63.1 µM

O=c1[nH]c(-c2ccc(F)cc2)nc2c(C3CCCC3)n[nH]c12
remaining at 1 h [4]: 69%
IC50 at 3 days [8]: > 63.1 µM
remaining at 1 h [5]: 69%
Stability [6]: Stable
IC50 at 3 days [2]: > 63.1 µM

CC(C)c1nn(C(C)C)c2c(=O)[nH]c(-c3ccc(F)cc3)nc12
IC50 at 3 days [2]: > 63.1 µM

COCCn1nc(C(C)C)c2nc(-c3ccc(F)cc3)[nH]c(=O)c21
IC50 at 3 days [2]: > 63.1 µM

O=c1[nH]c(-c2ccc(F)cc2)nc2cn[nH]c12
IC50 at 3 days [2]: > 63.1 µM

CC(C)(C)c1n[nH]c2c(=O)[nH]c(-c3ccc(F)cc3)nc12
Activity [9]: Active
Activity [10]: Active
Activity [11]: Active
Activity [12]: Active
Activity [13]: Active
Activity [14]: Active
remaining at 1 h [4]: 69%
Activity [15]: Active
Activity [16]: Non-Toxic
Activity [17]: Non-Toxic
Activity [18]: Active
Activity [19]: Active
Activity [20]: Active
IC50 at 3 days [8]: > 63.1 µM
remaining at 1 h [5]: 69%
Stability [6]: Stable
IC50 at 3 days [2]: > 63.1 µM

CC(C)c1nn(CCO)c2c(=O)[nH]c(-c3ccc(F)cc3)nc12
IC50 at 3 days [2]: > 63.1 µM

CC(C)c1[nH]nc2c(=O)n(C)c(-c3ccc(F)cc3)nc12
IC50 at 3 days [2]: > 63.1 µM
